The source made the active and inactive calls. The calls are words filed in the database; no cut-off is given here.
Key:
[1] = Cytotoxicity against human CEM cells assessed as inhibition of cell proliferation after 72 hrs by coulter counter analysis; format: cell-based, CCRF-CEM
Procedure, shortened: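 CEM cells, (5–7.5) × 10^4 per well, with test compound, grown 72 h at 37 °C in humidified CO2 atmosphere; cells counted by Coulter counter. IC50 is the concentration inhibiting proliferation by 50%.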

[2] = Cytotoxicity against human CEM cells assessed as minimum concentration required for morphological alteration by microscopic analysis; format: cell-based, CCRF-CEM
[3] = system: Human immunodeficiency virus 1; experiment: Antiviral activity against HIV1 3B infected in human CEM cells assessed as inhibition of virus-induced syncytium formation after 4 to 5 days by microscopic analysis; format: functional, organism-based; settings: Human immunodeficiency virus 1, 3B, CCRF-CEM
Procedure, shortened: (§1)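 CEM cells (~3 × 10^5 cells/mL) infected with 100 CCID50 per mL of HIV-1(IIIB) or HIV-2(ROD), with compound dilutions; 4–5 days at 37 °C, humidified CO2 atmosphere. Giant (syncytium) cell formation scored microscopically; EC50 is the concentration inhibiting giant cell formation by 50%.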

[4] = system: Moloney murine sarcoma virus; experiment: Antiviral against Moloney murine sarcoma virus infected in mouse C3H/3T3 cells assessed as inhibition of virus-induced cell transformation after 6 days post infection by microscopic analysis; format: functional, organism-based; settings: C3H/3T3, 144 h
Procedure, shortened: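 Murine embryo fibroblast C3H/3T3 monolayers infected with 75 focus-forming units of MSV, with test compound; transformation examined microscopically at day 6 postinfection. EC50 is the concentration inhibiting MSV-induced transformation by 50%.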

[5] = system: Human immunodeficiency virus 2; experiment: Antiviral activity against HIV2 ROD infected in human CEM cells assessed as inhibition of virus-induced syncytium formation after 4 to 5 days by microscopic analysis; format: functional, organism-based; settings: Human immunodeficiency virus 2, ISOLATE ROD, CCRF-CEM; procedure, shortened: as §1
[6] = system: Human immunodeficiency virus 1; experiment: Antiviral activity against HIV1 infected in human MT4 cells assessed as inhibition of virus-induced cytopathicity; format: functional, organism-based; settings: Human immunodeficiency virus 1, MT4
[7] = Cytotoxicity against human MT4 cells; format: cell-based
[8] = target: N6-methyl-AMP deaminase, ADAL (Homo sapiens) (UniProt Q6DHV7); experiment: Activity at human recombinant N6-methyl-AMP deaminase assessed as reaction rate after 60 mins by HPLC analysis
N6-methyl-AMP deaminase, ADAL (Homo sapiens), sequence (Q6DHV7 whole entry, looked up): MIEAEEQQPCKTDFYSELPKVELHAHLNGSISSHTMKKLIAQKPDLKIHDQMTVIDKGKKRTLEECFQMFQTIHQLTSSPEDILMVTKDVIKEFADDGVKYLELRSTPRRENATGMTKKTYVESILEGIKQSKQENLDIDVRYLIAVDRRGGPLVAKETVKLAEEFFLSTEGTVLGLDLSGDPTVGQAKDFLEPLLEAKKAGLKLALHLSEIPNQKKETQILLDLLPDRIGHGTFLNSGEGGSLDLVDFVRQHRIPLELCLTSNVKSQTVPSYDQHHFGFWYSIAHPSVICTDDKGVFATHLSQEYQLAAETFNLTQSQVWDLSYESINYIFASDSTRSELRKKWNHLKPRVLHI

For `Nc1nc(N2CCCC2)c2ncn(C[C@H](CF)OCP(=O)(O)O)c2n1`, the CC50 at 72 h [1] was over 100 µM, the MCC [2] was over 100 µM and the EC50 [3] was over 100 µM. The EC50 [4] was over 100 µM and the EC50 [5] was over 100 µM.
`Nc1nc(N)c2ncn(C[C@H](CF)OCP(=O)(O)O)c2n1` gave an EC50 [6] of 4.3 µM and a CC50 [7] of over 300 µM.
`Nc1nc(NC2CC2)c2ncn(C[C@@H](CF)OCP(=O)(O)O)c2n1` gave a CC50 at 72 h [1] of over 278 µM, an MCC [2] of over 100 µM and an EC50 [3] of 25.5 µM. It also gave an EC50 [4] of 6.9 µM, an Activity [8] of 1.98 nmol/min/mg and an EC50 [5] of 11.1 µM.
Compound `Nc1nc(N)c2ncn(C[C@@H](CF)OCP(=O)(O)O)c2n1` has an EC50 [6] of 15 µM and a CC50 [7] of over 300 µM.
`CCN(CC)c1nc(N)nc2c1ncn2C[C@@H](CF)OCP(=O)(O)O` showed a CC50 at 72 h [1] of over 100 µM, an MCC [2] of over 100 µM and an EC50 [3] of over 100 µM. For the same compound, the EC50 [4] was over 100 µM and the EC50 [5] was over 100 µM.
With `C=CCNc1nc(N)nc2c1ncn2C[C@H](CF)OCP(=O)(O)O` the CC50 at 72 h [1] was over 278 µM, the MCC [2] was over 100 µM and the EC50 [3] was 18 µM. The EC50 [4] was 69 µM, the Activity [8] was 5.64 nmol/min/mg and the EC50 [5] was 36 µM.
With `Nc1nc(O)c2ncn(C[C@H](CF)OCP(=O)(O)O)c2n1` the EC50 [6] was 5.9 µM and the CC50 [7] was over 300 µM.
Compound `COCCNc1nc(N)nc2c1ncn2C[C@H](CF)OCP(=O)(O)O` has a CC50 at 72 h [1] of over 100 µM, an MCC [2] of over 100 µM and an EC50 [3] of over 100 µM. The EC50 [4] was over 100 µM and the EC50 [5] was over 100 µM.
Work on `C[C@H](Cn1cnc2c(N)ncnc21)OCP(=O)(O)O` [TENOFOVIR ANHYDROUS] yielded a CC50 at 72 h [1] of over 250 µM, an MCC [2] of over 100 µM and an EC50 [3] of 4.6 µM. It also gave an EC50 [5] of 3.2 µM.
`CN(C)c1nc(N)nc2c1ncn2C[C@@H](CF)OCP(=O)(O)O` showed a CC50 at 72 h [1] of over 255 µM, an MCC [2] of over 100 µM and an EC50 [3] of over 255 µM. It also gave an EC50 [4] of 45 µM, an Activity [8] of 8.07 nmol/min/mg and an EC50 [5] of 115 µM.
With `CCCNc1nc(N)nc2c1ncn2C[C@H](CF)OCP(=O)(O)O` the CC50 at 72 h [1] was over 276 µM, the MCC [2] was over 100 µM and the EC50 [3] was 41.4 µM. It also gave an EC50 [4] of over 100 µM, an Activity [8] of 4.17 nmol/min/mg and an EC50 [5] of 22.4 µM.
With `Nc1ncnc2c1ncn2CCOCP(=O)(O)O` [ADEFOVIR] the CC50 at 72 h [1] was at least 250 µM, the MCC [2] was at least 100 µM and the EC50 [3] was 7.4 µM. For the same compound, the EC50 [4] was 2.1 µM and the EC50 [5] was 7 µM.
`Nc1nc(O)c2ncn(C[C@@H](CF)OCP(=O)(O)O)c2n1` gave an EC50 [6] of 3.9 µM and a CC50 [7] of 103 µM.
In the case of `Nc1nc(N2CCCC2)c2ncn(C[C@@H](CF)OCP(=O)(O)O)c2n1`, the CC50 at 72 h [1] is reported as over 100 µM, the MCC [2] is reported as at least 100 µM and the EC50 [3] is reported as over 100 µM. The EC50 [4] was over 20 µM and the EC50 [5] was over 100 µM.
Compound `CCCNc1nc(N)nc2c1ncn2C[C@@H](CF)OCP(=O)(O)O` has a CC50 at 72 h [1] of over 276 µM, an MCC [2] of at least 100 µM and an EC50 [3] of over 276 µM. The EC50 [4] was over 100 µM, the Activity [8] was “inactive” and the EC50 [5] was over 276 µM.
In the case of `COCCNc1nc(N)nc2c1ncn2C[C@@H](CF)OCP(=O)(O)O`, the CC50 at 72 h [1] is reported as over 100 µM, the MCC [2] is reported as over 100 µM and the EC50 [3] is reported as over 100 µM. It also gave an EC50 [4] of over 100 µM and an EC50 [5] of over 100 µM.
Work on `CN(C)CCNc1nc(N)nc2c1ncn2C[C@@H](CF)OCP(=O)(O)O` yielded a CC50 at 72 h [1] of over 100 µM, an MCC [2] of over 100 µM and an EC50 [3] of over 100 µM. For the same compound, the EC50 [4] was over 100 µM and the EC50 [5] was over 100 µM.
With `CCN(CC)c1nc(N)nc2c1ncn2C[C@H](CF)OCP(=O)(O)O` the CC50 at 72 h [1] was over 100 µM, the MCC [2] was over 100 µM and the EC50 [3] was over 100 µM. The EC50 [4] was over 100 µM and the EC50 [5] was over 100 µM.
For `CN(C)c1nc(N)nc2c1ncn2C[C@H](CF)OCP(=O)(O)O`, the CC50 at 72 h [1] was over 287 µM, the MCC [2] was at least 100 µM and the EC50 [3] was 51.7 µM. For the same compound, the EC50 [4] was over 20 µM, the Activity [8] was 23.6 nmol/min/mg and the EC50 [5] was 103 µM.
`CN(C)CCNc1nc(N)nc2c1ncn2C[C@H](CF)OCP(=O)(O)O` gave a CC50 at 72 h [1] of over 53 µM and an EC50 [3] of over 53 µM.
Compound `Nc1nc(NC2CC2)c2ncn(C[C@H](CF)OCP(=O)(O)O)c2n1` has a CC50 at 72 h [1] of over 278 µM, an MCC [2] of over 100 µM and an EC50 [3] of 14.2 µM. The EC50 [4] was 50 µM, the Activity [8] was 64.5 nmol/min/mg and the EC50 [5] was 22.8 µM.
With `C=CCNc1nc(N)nc2c1ncn2C[C@@H](CF)OCP(=O)(O)O` the CC50 at 72 h [1] was over 247 µM, the MCC [2] was over 100 µM and the EC50 [3] was over 247 µM. For the same compound, the EC50 [4] was over 100 µM, the Activity [8] was “inactive” and the EC50 [5] was over 247 µM.
